Legend:
MCF7 [1] = test: Cytotoxicity against human MCF7 cells expressing ER assessed as growth inhibition after 24 hrs by MTS assay; type: functional, cell-based; conditions: MCF7, 24 h
In short: (§1)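 ATCC breast cancer cells kept in RPMI-1640 with 5% FCS, insulin and glutamine under standard conditions. Cells in 96-well plates were treated in triplicate for 24 h with drug or vehicle. MTS viability was read as absorbance at 490 nm, expressed as a percentage of solvent controls, and IC50 was derived.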

Hs-578T = test: Cytotoxicity against ER, BimEL, BimL and BimS deficient human Hs578T cells expressing p53 mutant assessed as growth inhibition after 24 hrs by MTS assay; type: functional, cell-based; in short: as §1
MCF-10A = test: Cytotoxicity against ER, BimL and BimS deficient human MCF10A cells expressing wild type p53, BimEL assessed as growth inhibition after 24 hrs by MTS assay; type: cell-based
In short: (§2)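 Cell lines were obtained from ATCC, plated in 96-well plates, and exposed in triplicate to drug or vehicle for 24 h. Viability was measured by MTS absorbance at 490 nm, taken as a percentage of solvent-treated controls, and IC50 was derived.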

MDA-MB-468 = test: Cytotoxicity against ER deficient human MDA-MB-468 cells expressing p53 mutant, BimEL, BimL and BimS assessed as growth inhibition after 24 hrs by MTS assay; type: functional, cell-based; conditions: MDA-MB-468, 24 h; in short: as §1
OVCAR-3 = test: Cytotoxicity against BimEL, BimL and BimS deficient human OVCAR3 cells expressing p53 mutant assessed as growth inhibition after 24 hrs by MTS assay; type: functional, cell-based; conditions: OVCAR-3, 24 h; in short: as §2
SK-BR-3 = test: Cytotoxicity against ER deficient human SKBR3 cells expressing p53 mutant, BimEL, BimL and BimS assessed as growth inhibition after 24 hrs by MTS assay; type: functional, cell-based; conditions: SK-BR-3, 24 h; in short: as §1
IGROV-1 = test: Cytotoxicity against human IGROV1 cells expressing p53 mutant, BimEL, BimL and BimS assessed as growth inhibition after 24 hrs by MTS assay; type: functional, cell-based; conditions: IGROV-1, 24 h; in short: as §2
MDA-MB-157 = test: Cytotoxicity against ER, BimL and BimS deficient human MDA-MB-157 cells expressing p53 mutant, BimEL assessed as growth inhibition after 24 hrs by MTS assay; type: functional, cell-based; conditions: MDA-MB-157, 24 h; in short: as §1
MCF7 [2] = test: Cytotoxicity against human MCF7 cells expressing ER, wild type p53, BimEL, BimL and BimS assessed as growth inhibition after 24 hrs by MTS assay; type: functional, cell-based; conditions: MCF7, 24 h; in short: as §1
T47D = test: Cytotoxicity against BimL, BimS deficient human T47D cells expressing ER, p53 mutant, BimEL assessed as growth inhibition after 24 hrs by MTS assay; type: functional, cell-based; in short: as §1
PC-3 = test: Cytotoxicity against AR and BimS deficient human PC3 cells expressing p53 mutant, BimEL, BimL assessed as growth inhibition after 24 hrs by MTS assay; type: functional, cell-based; conditions: PC-3, 24 h; in short: as §2
MDA-MB-231 = test: Cytotoxicity against ER, BimEL, BimL and BimS deficient human MDA-MB-231 cells expressing p53 mutant assessed as growth inhibition after 24 hrs by MTS assay; type: functional, cell-based; conditions: MDA-MB-231, 24 h; in short: as §1
LNCaP = test: Cytotoxicity against human LNCAP cells expressing AR, wild type p53, BimEL, BimL and BimS assessed as growth inhibition after 24 hrs by MTS assay; type: functional, cell-based; in short: as §2

Question: With `CCCCC/C=C\C/C=C\CCCCCCCC(=O)C[C@H](COC(=O)c1ccc(Br)cc1)OC(=O)c1ccc(Br)cc1` as the compound, how does the IC50 (MCF7 [1]) read?
Answer: Its IC50 is greater than 21 µM.

Question: How did the IC50 (Hs-578T) turn out when `CCCCCCCCCCCCCCCCCC(=O)C[C@@H](O)COC(C)=O` was run?
Answer: Its IC50 is greater than 39 µM.

Question: What about the IC50 (MCF-10A) of the same compound?
Answer: The IC50 was greater than 39 µM.

Question: And the IC50 (MDA-MB-468)?
Answer: The IC50 was greater than 39 µM.

Question: And the IC50 (OVCAR-3)?
Answer: Its IC50 is greater than 39 µM.

Question: And the IC50 (SK-BR-3)?
Answer: The IC50 was greater than 39 µM.

Question: And the IC50 (IGROV-1)?
Answer: Its IC50 is greater than 39 µM.

Question: What about the IC50 (MDA-MB-157) of the same compound?
Answer: Its IC50 is greater than 39 µM.

Question: What about the IC50 (MCF7 [2]) of the same compound?
Answer: Its IC50 is 18.2 µM.

Question: And the IC50 (T47D)?
Answer: Its IC50 is 20.7 µM.

Question: What about the IC50 (PC-3) of the same compound?
Answer: The IC50 was greater than 39 µM.

Question: What about the IC50 (MCF7 [1]) of the same compound?
Answer: Its IC50 is 17.1 µM.

Question: And the IC50 (MDA-MB-231)?
Answer: Its IC50 is greater than 39 µM.

Question: What about the IC50 (LNCaP) of the same compound?
Answer: The IC50 was greater than 39 µM.

Question: Which IC50 (MCF7 [1]) does the source give for `CCCCCCCCCCCCCCCCCC(=O)C(C)(C)[C@@H](O)COC(C)=O` here?
Answer: The IC50 was 29 µM.

Question: For `CCCCC/C=C\C/C=C\CCCCCCCC(=O)/C=C/COC(=O)c1ccc([N+](=O)[O-])cc1`, which IC50 (MCF7 [1]) is on record?
Answer: Its IC50 is greater than 32 µM.

Question: `CCCCC/C=C\C/C=C\CCCCCCCC(=O)C[C@@H](O)COC(=O)c1ccccc1` was tested. Which IC50 (MCF7 [1]) did it give?
Answer: The IC50 was 27 µM.

Question: How did the IC50 (MCF7 [1]) turn out when `CCCCC/C=C\C/C=C\CCCCCCCC(=O)C[C@@H](O)COC(=O)c1ccncc1` was run?
Answer: Its IC50 is 20.1 µM.

Question: How did the IC50 (MCF7 [1]) turn out when `CCCCC/C=C\C/C=C\CCCCCCCC(=O)C[C@H](COC(=O)c1ccccc1)OC(=O)c1ccccc1` was run?
Answer: Its IC50 is greater than 27 µM.

Question: Which results are given for `CCCCC/C=C\C/C=C\CCCCCCCC(=O)C[C@@H](O)COC(C)=O`?
Answer: IC50 (Hs-578T): 32.1 µM; IC50 (MCF-10A): > 39 µM; IC50 (MDA-MB-468): 25 µM; IC50 (OVCAR-3): 27.9 µM; IC50 (SK-BR-3): 19.7 µM; IC50 (IGROV-1): 15.6 µM; IC50 (MDA-MB-157): 12.8 µM; IC50 (MCF7 [2]): 15.1 µM; IC50 (T47D): 30.3 µM; IC50 (PC-3): 30 µM; IC50 (MCF7 [1]): 15.1 µM; IC50 (MDA-MB-231): > 39 µM; IC50 (LNCaP): 22 µM

Question: With `CCCCC/C=C\C/C=C\CCCCCCCC(=O)C[C@H](COC(=O)c1ccc([N+](=O)[O-])cc1)OC(=O)c1ccc([N+](=O)[O-])cc1` as the compound, how does the IC50 (MCF7 [1]) read?
Answer: The IC50 was greater than 24 µM.

Question: How did the IC50 (MCF7 [1]) turn out when `CCCCCCC(=O)C[C@@H](O)COC(C)=O` was run?
Answer: The IC50 was greater than 65 µM.

Question: How did the IC50 (MCF7 [1]) turn out when `CCCCC/C=C\C/C=C\CCCCCCCC(=O)C[C@@H](O)COC(=O)c1ccc(Br)cc1` was run?
Answer: The IC50 was 23.8 µM.

— ChEMBL document CHEMBL1921794, “Synthesis and in vitro evaluation of analogues of avocado-produced toxin (+)-(R)-persin in human breast cancer cells” (Bioorg Med Chem, 2011)
